Reference: ChEMBL document CHEMBL5104115, “Design, synthesis of novel triptolide-glucose conjugates targeting glucose Transporter-1 and their selective antitumor effect” (Eur J Med Chem, 2022)
Active and inactive are the calls of the source. The rule behind the calls is not given here.

What was measured:
[1] = Toxicity in BALB/c nude mouse xenografted with human NCI-H1975 cells assessed as reduction of cytoplasmic nuclei at 2 mg/kg administered ip, qd for 2 weeks; settings: in vivo, 336 h
NCI-H1975 [2] = assay: Cytotoxicity against Glut1 knocked down human NCI-H1975 cells transfected with KD2 assessed as decrease in cell viability incubated for 72 hrs by MTT assay; format: functional, cell-based; settings: NCI-H1975, 72 h
Summary of the method: (§1)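 Stable Glut-1 knockdown (KD1, KD2, vector KD V) or overexpression (OE, vector OE V) NCI-H1975 cells made by 12 h lentiviral infection, 72 h culture, then 14 days puromycin selection; Glut-1 confirmed by Western blot. Cells seeded at 4000/well overnight, dosed over a concentration range or DMSO for 72 h. MTT read at 570 nm; IC50 from ≥3 replicates.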

[3] = Drug distribution in NCI-H1975 tumor bearing nude mouse model assessed as tumor to liver ratio of triptolide metabolite at 2 mg/kg, iv by LC-MS analysis; format: ADME, organism-based; settings: in vivo
Summary of the method: (§2)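 NCI-H1975 xenograft mice, tumors about 500 mm3, 3 per group, fasted 12 h with water available. Given 2 mg/kg iv and sacrificed 1 h later. Heart, liver, lung, kidney and tumor weighed and flash-frozen. 1.0 g tissue homogenized in 2.0 mL saline, methanol-precipitated, reconstituted. Parent, triptolide succinate and triptolide measured by LC-MS; tumor/organ ratios calculated.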

[4] = Stability in NCI-H1975 tumor bearing nude mouse model plasma at 1 mg/kg, iv; format: ADME, organism-based; settings: in vivo
[5] = Toxicity in BALB/c nude mouse xenografted with human NCI-H1975 cells assessed as degeneration of inter tube connective tissue at 2 mg/kg administered ip, qd for 2 weeks; settings: in vivo, 336 h
NCI-H460 [6] = assay: Induction of apoptosis in human NCI-H460 cells assessed as viable cells at 50 uM measured after 48 hrs by Annexin V-FITC/PI staining method (reference value: 86.7%); format: functional; settings: read-out: Activity
[7] = Toxicity in BALB/c nude mouse xenografted with human NCI-H1975 cells assessed as morphological change in lung at 1 to 2 mg/kg administered ip, qd for 2 weeks; settings: in vivo, 336 h
[8] = MRT (0 to 3 hrs) in NCI-H1975 tumor bearing nude mouse model serum at 1 mg/kg, iv; format: ADME, organism-based
NCI-H1975 [9] = assay: Cytotoxicity against human NCI-H1975 cells transfected with OE overexpressing Glut1assessed as decrease in cell viability incubated for 72 hrs by MTT assay; format: functional, cell-based; settings: NCI-H1975, 72 h
Summary of the method: as §1

NCI-H460 [10] = assay: Induction of apoptosis in human NCI-H460 cells assessed as viable cells at 1 uM measured after 48 hrs by Annexin V-FITC/PI staining method (reference value: 86.7%); format: functional; settings: read-out: Activity
[11] = Toxicity in BALB/c nude mouse xenografted with human NCI-H1975 cells assessed as reduction of cytoplasmic vacuoles at 2 mg/kg administered ip, qd for 2 weeks; settings: in vivo, 336 h
[12] = Cytotoxicity against HUVEC transfected with OE V overexpressing Glut1assessed as decrease in cell viability incubated for 72 hrs by MTT assay; format: toxicity, cell-based; settings: human, HUVEC cells transfected with OE V overexpressing Glut1
Summary of the method: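 HUVEC kept in DMEM with 10% FBS, made to overexpress Glut-1 (OE) or carry vector (OE V) by lentiviral infection and puromycin selection for 14 days, with Western blot check. Seeded at 4000 cells/well, treated over a concentration range or DMSO for 72 h, then MTT at 570 nm. IC50 taken from at least three replicates.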

NCI-H460 [13] = assay: Induction of apoptosis in human NCI-H460 cells assessed as necrotic cells at 20 uM measured after 48 hrs by Annexin V-FITC/PI staining method (reference value: 1.62%); format: functional
NCI-H460 [14] = assay: Induction of apoptosis in human NCI-H460 cells assessed as early apoptotic cells at 50 uM measured after 48 hrs by Annexin V-FITC/PI staining method (reference value: 3.26%); format: functional
NCI-H1975 [15] = assay: Cytotoxicity against human NCI-H1975 cells incubated for 72 hrs by MTT assay; format: functional, cell-based; settings: NCI-H1975, 72 h
Summary of the method: (§3)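 Cells seeded at 4000/well, incubated overnight, then exposed to a range of concentrations, or DMSO vehicle, for 72 h. MTT (5 mg/mL solution) added for 4 h and formazan dissolved in DMSO. Absorbance read at 570 nm, and IC50 derived from the curves. Tumor lines were grown in RPMI 1640; HUVEC, HaCaT and LO2 were grown in DMEM, each with 10% FBS at 37 °C and 5% CO2.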

NCI-H1975 [16] = assay: Antitumor activity against human NCI-H1975 cells xenografted in BALB/c nude mouse assessed as tumor growth inhibition at 2 mg/kg, ip, qd for 2 weeks relative to control; settings: NCI-H1975, 336 h, read-out: TGI
NCI-H460 [17] = assay: Induction of apoptosis in human NCI-H460 cells assessed as viable cells at 20 uM measured after 48 hrs by Annexin V-FITC/PI staining method (reference value: 86.7%); format: functional; settings: read-out: Activity
[18] = Cytotoxicity against human L02 cells incubated for 72 hrs by MTT assay; format: toxicity, cell-based
Summary of the method: as §3

NCI-H460 [19] = assay: Induction of mitochondrial membrane potential loss in human NCI-H460 cells by flow cytometric analysis; format: functional, cell-based
Summary of the method: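 Treated NCI-H460 cells suspended in 1% BSA DPBS and stained with TMRE (from a 1 mM stock) for 20 min in the dark. Cells then washed and resuspended in 1% BSA DPBS. Relative TMRE fluorescence intensity taken as the readout of membrane potential.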

[20] = Toxicity in BALB/c nude mouse xenografted with human NCI-H1975 cells assessed as decreased spermatogenic cells at 2 mg/kg administered ip, qd for 2 weeks; settings: in vivo, 336 h
[21] = Cytotoxicity against HUVEC incubated for 72 hrs by MTT assay; format: toxicity, cell-based; settings: human, HUVEC cells
Summary of the method: as §3

NCI-H460 [22] = assay: Induction of apoptosis in human NCI-H460 cells assessed as late apoptotic cells at 20 uM measured after 48 hrs by Annexin V-FITC/PI staining method (reference value: 8.47%); format: functional
[23] = Toxicity in BALB/c nude mouse xenografted with human NCI-H1975 cells assessed as irregular spermatogenic tubules at 2 mg/kg administered ip, qd for 2 weeks; settings: in vivo, 336 h
[24] = Drug distribution in NCI-H1975 tumor bearing nude mouse model assessed as tumor to lung ratio of triptolide metabolite at 2 mg/kg, iv by LC-MS analysis; format: ADME, organism-based; settings: in vivo
Summary of the method: as §2

[25] = Toxicity in BALB/c nude mouse xenografted with human NCI-H1975 cells assessed as morphological changes in testis at 1 mg/kg administered ip, qd for 2 weeks; settings: in vivo, 336 h
NCI-H1975 [26] = assay: Cytotoxicity against Glut1 knocked down human NCI-H1975 cells transfected with KD1 assessed as decrease in cell viability incubated for 72 hrs by MTT assay; format: functional, cell-based; settings: NCI-H1975, 72 h
Summary of the method: as §1

[27] = Toxicity in BALB/c nude mouse xenografted with human NCI-H1975 cells assessed as morphological change in liver at 1 to 2 mg/kg administered ip, qd for 2 weeks; settings: in vivo, 336 h

## CC(C)[C@]12O[C@H]1[C@@H]1O[C@]13[C@]1(O[C@H]1C[C@H]1C4=C(CC[C@@]13C)C(=O)OC4)[C@@H]2OC(=O)CCC(=O)O[C@H]1C(O)O[C@H](CO)[C@@H](O)[C@@H]1O (some centres not stated)
[1]
  Activity: Toxic
NCI-H1975 [2]
  IC50: 11.6 µM
[3]
  Ratio: 9.3
[4]
  Stability: Unstable
[5]
  Activity: Toxic
NCI-H460 [6]
  viability at 50 µM: 22.7%
[7]
  Activity: Non-Toxic
[8]
  MRT last: 33.6 min
NCI-H1975 [9]
  IC50: 2.44 µM
NCI-H460 [10]
  viability at 1 µM: 84.6%
[11]
  Activity: Toxic
[12]
  IC50 at 72 h: 9.22 µM
NCI-H460 [13]
  Activity: 4.89%
NCI-H460 [14]
  Activity: 50.2%
NCI-H1975 [15]
  IC50: 2.04 µM
NCI-H1975 [16]
  inhibition in vivo at 2 mg/kg: 90.4%
NCI-H460 [17]
  viability at 20 µM: 32.6%
[18]
  IC50 at 72 h: 1.32 µM
NCI-H460 [19]
  Activity: Active
[20]
  Activity: Toxic
[21]
  IC50 at 72 h: 8.55 µM
NCI-H460 [22]
  Activity: 27.4%
[23]
  Activity: Toxic
[24]
  Ratio: 15.5
[25]
  Activity: Non-Toxic
NCI-H1975 [26]
  IC50: 7.01 µM
[27]
  Activity: Non-Toxic
